Columns and labels:
Rattus norvegicus = experiment: Antiinflammatory activity against carrageenan-induced paw edema in Charles Foster albino rat at 50 mg/kg, po administered 30 mins before carrageenan challenge measured after 1 to 3 hrs; assay type: functional
Procedure, shortened: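 Groups of five rats, both sexes, 120–160 g, pregnant females excluded; 30 min after oral dose, 0.20 ml of 1% fresh carrageenan in 0.9% NaCl injected into hind-paw plantar aponeurosis; paw volume by water plethysmometer before and 1–3 h after; % inhibition = [1 − Dt/Dc] × 100 versus carrageenan-only control group of five.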

Mus musculus = experiment: Analgesic activity against acetic acid-induced writhes in mouse at 50 mg/kg, po administered 30 mins before acetic acid challenge measured for 60 mins; assay type: functional
Procedure, shortened: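 Mice of both sexes, 20–30 g, non-pregnant, groups of five; oral test dose given 30 min before 0.25 ml/mouse of 0.5% acetic acid; writhes counted over the following 60 min; group mean writhes expressed as percent decrease versus untreated control group of five mice.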

SMILES	Activity (Rattus norvegicus)	Activity (Mus musculus)
N=C(/N=c1\scc(-c2ccccc2)n1-c1ccc(Cl)cc1)c1ccccn1	17%	12%
N=C(/N=c1\scc(-c2ccccc2)n1-c1ccc([N+](=O)[O-])cc1)c1ccccn1	26%	18%
N=C(/N=c1\scc(-c2ccccc2)n1-c1ccccc1[N+](=O)[O-])c1ccccn1	49%	–
CCOc1ccc(-c2cs/c(=N\C(=N)c3ccccn3)n2-c2ccccc2)cc1	0%	50%
Cc1ccccc1-n1c(-c2ccccc2)cs/c1=N\C(=N)c1ccccn1	0%	50%
COc1ccc(-n2c(-c3ccccc3)cs/c2=N\C(=N)c2ccccn2)cc1	17%	12%
CC(=O)c1ccc(-n2c(-c3ccccc3)cs/c2=N\C(=N)c2ccccn2)cc1	20%	25%
O=C(/N=c1\scc(-c2ccccc2)n1-c1ccc(Cl)cc1)c1cc(=O)[nH]c(=O)[nH]1	2%	–
O=C(CC1NC(=O)NC1=O)/N=c1\scc(-c2ccccc2)n1-c1ccccc1[N+](=O)[O-] (stereo unspecified)	17%	–
O=C(CC1NC(=O)NC1=O)/N=c1\scc(-c2ccccc2)n1-c1ccc([N+](=O)[O-])cc1 (stereo unspecified)	34%	–
N=C(/N=c1\scc(-c2ccc(Br)cc2)n1-c1ccc2ccccc2c1)c1ccccn1	0%	40%
COc1ccc(-n2c(-c3ccccc3)cs/c2=N\C(=O)c2cc(=O)[nH]c(=O)[nH]2)cc1	9%	8%
CC(=O)c1ccc(-n2c(-c3ccccc3)cs/c2=N\C(=O)c2cc(=O)[nH]c(=O)[nH]2)cc1	12%	8%
O=C(/N=c1\scc(-c2ccccc2)n1-c1ccccc1[N+](=O)[O-])c1cc(=O)[nH]c(=O)[nH]1	25%	–
COc1ccc(-c2cs/c(=N\C(=O)c3cc(=O)[nH]c(=O)[nH]3)n2-c2ccc([N+](=O)[O-])cc2)cc1	15%	10%
COc1ccccc1-n1c(-c2ccccc2)cs/c1=N\C(=N)c1ccccn1	23%	–
O=C(CC1NC(=O)NC1=O)/N=c1\scc(-c2ccccc2)n1-c1ccc(Cl)cc1 (stereo unspecified)	10%	0%
CC(=O)Oc1ccccc1C(=O)O [ASPIRIN]	43%	–
CC(C)Cc1ccc(C(C)C(=O)O)cc1 (stereo unspecified) [IBUPROFEN]	39%	50%
